Reference: ChEMBL document CHEMBL1159094, “New iodinated quinoline-2-carboxamides for SPECT imaging of the translocator protein” (Bioorg Med Chem Lett, 2010)

Columns and labels:
[1] = Lipophilicity, log P by HPLC method; settings: octanol/water
Translocator protein = Translocator protein (Rattus norvegicus, UniProt P16257); assay: Displacement of [3H]PK11195 from TSPO in Sprague-Dawley rat brain homogenates by liquid scintillation counting; type: tissue-based
[2] = Chemical stability in 0.01 mM phosphate buffered saline assessed as purity of parent compound after 4 hrs by HPLC analysis; type: physicochemical; settings: read-out: Activity
Procedure, shortened: (§1)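 Test compound incubated in phosphate buffered saline at 37 °C. Parent compound decomposition followed over time by HPLC.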

[3] = Chemical stability in 0.01 mM phosphate buffered saline assessed as purity of parent compound after 6 hrs by HPLC analysis; type: physicochemical; settings: read-out: Activity
Procedure, shortened: as §1

[4] = Chemical stability in 0.01 mM phosphate buffered saline assessed as purity of parent compound after 2 hrs by HPLC analysis; type: physicochemical; settings: read-out: Activity
Procedure, shortened: as §1

[5] = Chemical stability in 0.01 mM phosphate buffered saline assessed as purity of parent compound after 1 hr by HPLC analysis; type: physicochemical; settings: read-out: Activity
Procedure, shortened: as §1

[6] = Chemical stability in 0.01 mM phosphate buffered saline assessed as purity of parent compound after 24 hrs by HPLC analysis; type: physicochemical; settings: read-out: Activity
Procedure, shortened: as §1

Sequence of Translocator protein (P16257 whole entry, looked up): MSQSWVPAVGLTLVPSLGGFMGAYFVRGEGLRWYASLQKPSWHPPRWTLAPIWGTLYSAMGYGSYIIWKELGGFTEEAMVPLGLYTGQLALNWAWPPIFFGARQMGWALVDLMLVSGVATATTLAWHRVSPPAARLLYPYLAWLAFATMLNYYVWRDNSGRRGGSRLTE

With `CN(Cc1cccc(I)c1)C(=O)c1cc(-c2ccc(F)cc2)c2ccccc2n1` the logP [1] was 5.16 and the Ki (Translocator protein) was over 1000 nM.
In the case of `Cc1c(C(=O)N(C)Cc2ccc(I)cc2)nc2ccccc2c1-c1ccccc1`, the logP [1] is reported as 5.12 and the Ki (Translocator protein) is reported as over 1000 nM.
For `CN(CCc1ccccc1)C(=O)c1nc2ccccc2c(-c2ccccc2)c1CI`, the logP [1] was 5.41 and the Ki (Translocator protein) was 411 nM.
Compound `CCN(CC)C(=O)c1nc2ccccc2c(-c2ccccc2)c1CI` has a remaining at 4 h [2] of 94%, a remaining at 6 h [3] of 94% and a remaining at 2 h [4] of 96%. It also gave a remaining at 1 h [5] of 96% and a remaining at 24 h [6] of 79%.
In the case of `CCC(C)N(C)C(=O)c1cc2ccccc2c(-c2ccccc2Cl)n1` (configuration not stated) [PK-11195], the logP [1] is reported as 3.85.
